37 sequences from the array DNA melting data of Ke et al. (doi:10.1101/2024.01.08.574731) can be followed below.

Data set [1] in a line: folding enthalpy; higher = less favourable; fluorescence melt of hairpins on a sequencing array, two-state fit. The settings on record: sodium 0.088 M. The procedure, abridged: (§1)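 Library hairpins on a sequenced MiSeq flow cell carried annealed Cy3 and quencher oligos, and their Cy3 fluorescence was imaged in 50 mM Na-HEPES pH 8.0 with 25 mM NaCl, in 2.5 °C steps up to 60 °C. Signals were normalised to Cy3 before quenching and to control constructs. Melting temperature and folding enthalpy were obtained from bootstrapped two-state fits, combined by inverse-variance weighting across four replicates, and the fitted temperatures were then raised by 9.35 °C to match UV melts.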

The nature of data set [2]: melting temperature; fluorescence melt of hairpins on a sequencing array, two-state fit, raised by 9.35 °C to match UV melts. The note with it: sodium 0.088 M. The procedure, abridged:
as §1

On to GTACCGGGAAACCAGTAC ((((.((....)).)))), for which, in data set [1], the folding enthalpy was -23.5 kcal/mol. Further, the Tm in data set [2] is 38.4 °C.
The corresponding values for GTACCGGGAAACCGGCAC ((.((((....)))).)) are -17.7 kcal/mol and 47.9 °C.
Take GTACCGGGAAACTGGTGC (.(((.(....).))).): in data set [1], the folding enthalpy was -25.9 kcal/mol. In data set [2], the Tm was determined as 42.4 °C.
Consider GTACCTCGAAAGAGTTAC (((.(((....))).))), for which the folding enthalpy in data set [1] was -27.9 kcal/mol. In addition, the Tm in data set [2] was 35.3 °C.
On to GTACCTGAAAAGGTAC ((((((....)))))), for which, in data set [1], the folding enthalpy was -31.6 kcal/mol. Moreover, the Tm in data set [2] was determined as 60 °C.
The like results for GTACCTGGAAACAGATAC (((.(((....))).))) were, in that order, -18.8 kcal/mol and 32.7 °C.
With GTACGACGAAAGTCTAC (((.(((....)))))), in data set [1], the folding enthalpy is -19.7 kcal/mol. For the same sequence, the Tm in data set [2] was 37.2 °C.
The corresponding values for GTACGAGGAAACTCGCAC ((.((((....)))).)) are -19.8 kcal/mol and 42.4 °C.
The like results for GTACGAGGAAACTCGTAC (((((((....))))))) were, in that order, -36.4 kcal/mol and 61.9 °C.
The corresponding values for GTACGAGGAAACTCGTGC (.(((((....))))).) are -39.2 kcal/mol and 52 °C.
In the case of GTACGCACGAAAGTGTAC (((..(((....)))))), the folding enthalpy in data set [1] is -15.6 kcal/mol. Further, the Tm in data set [2] is 36.4 °C.
The like results for GTACGCGAAAGCGACTAC ((((((....)))..))) were, in that order, -11.9 kcal/mol and 41.9 °C.
The like results for GTACGCGAAAGCGGATAC ((((((....)))..))) were, in that order, -10.3 kcal/mol and 37.1 °C.
The like results for GTACGCGAAAGCGGGTAC ((((((....)))..))) were, in that order, -10.6 kcal/mol and 38.7 °C.
Turning to GTACGCGGAAACGCGCAC ((.((((....)))).)), in data set [1], the folding enthalpy is -14 kcal/mol. Also, the Tm in data set [2] is 52.9 °C.
The corresponding values for GTACGCGGAAACGCGTGC (.(((((....))))).) are -15.4 kcal/mol and 60.9 °C.
Turning to GTACGCTCGAAAGAGTAC (((..(((....)))))), the folding enthalpy in data set [1] is -21.8 kcal/mol. Besides, the Tm in data set [2] turned out to be 34.1 °C.
The like results for GTACGGCGAAAGCCATAC (((.(((....))).))) were, in that order, -17.7 kcal/mol and 42.1 °C.
The like results for GTACGGCGAAAGCCTTAC (((.(((....))).))) were, in that order, -19.3 kcal/mol and 43.2 °C.
The corresponding values for GTACGGGGAAACCCGTAC (((((((....))))))) are -41.9 kcal/mol and 67.3 °C.
Take GTACGGGGAAACCCGTGC (.(((((....))))).): in data set [1], the folding enthalpy is -26.9 kcal/mol. Moreover, the Tm in data set [2] was 55.6 °C.
The corresponding values for GTACGTGGAAACACGTGC (.(((((....))))).) are -28 kcal/mol and 54.2 °C.
The corresponding values for GTACGTGGAAACATGTGC (.((.((....)).)).) are -24.4 kcal/mol and 36.5 °C.
The corresponding values for GTACTACGAAAGTACTAC (((.(((....))).))) are -17.8 kcal/mol and 38.6 °C.
Regarding GTACTACGAAAGTATTAC (((.(((....))).))), the folding enthalpy in data set [1] was -23.5 kcal/mol. Moreover, in data set [2], the Tm was 32.8 °C.
As to GTACTAGGAAACCAGTAC (((((.(....).))))), the folding enthalpy in data set [1] is -26.9 kcal/mol. Further, the Tm in data set [2] turned out to be 36 °C.
The corresponding values for GTACTAGGAAACTAGTAC (((((((....))))))) are -40.1 kcal/mol and 52.3 °C.
The like results for GTACTCCGAAAGGAATAC (((.(((....))).))) were, in that order, -26 kcal/mol and 37.7 °C.
As for GTACTCCGAAAGGATTAC (((.(((....))).))), the folding enthalpy in data set [1] is -29.8 kcal/mol. Further, in data set [2], the Tm is 37.6 °C.
The like results for GTACTCGAAAGAGGGTAC ((((((....)))..))) were, in that order, -14.2 kcal/mol and 33.7 °C.
The like results for GTACTCGGAAACGAGCAC ((.((((....)))).)) were, in that order, -19.3 kcal/mol and 48.6 °C.
Regarding GTACTCGGAAACGAGTAC (((((((....))))))), the folding enthalpy in data set [1] is -37.7 kcal/mol. The Tm in data set [2] turned out to be 63 °C.
The corresponding values for GTACTCGGAAACGGGTAC ((((.((....)).)))) are -42.6 kcal/mol and 50.6 °C.
Consider GTACTGGAAACAGTAC ((((((....)))))), for which the folding enthalpy in data set [1] is -36 kcal/mol. The Tm in data set [2] was 54.7 °C.
The like results for GTACTGGGAAACTAGTAC (((((.(....).))))) were, in that order, -36.8 kcal/mol and 42.2 °C.
Consider GTACTTCGAAAGAAATAC (((.(((....))).))), for which, in data set [1], the folding enthalpy is -17.1 kcal/mol. Further, the Tm in data set [2] was found to be 29.3 °C.
The like results for GTACTTCGAAAGAATAC (((.(((....)))))) were, in that order, -7.86 kcal/mol and 25.9 °C.
